Data from ChEMBL document CHEMBL1125128, “(1R,3S)-1-(aminomethyl)-3,4-dihydro-5,6-dihydroxy-3-phenyl-1H-2-benzopyran: a potent and selective D1 agonist” (J Med Chem, 1990).
Several values for one entry are separate records, joined by “and”; a condition that tells them apart may be missing. Equal values may be shown once.

How the values were obtained:
[1] = target: D(2) dopamine receptor (Rattus norvegicus) (UniProt P61169); experiment: Percent intrinsic activity was determined by measuring the formation of cAMP on Dopamine receptor D2 in vitro in rat intermediate lobe; format: functional
Sequence of D(2) dopamine receptor (Rattus norvegicus) (P61169 whole entry): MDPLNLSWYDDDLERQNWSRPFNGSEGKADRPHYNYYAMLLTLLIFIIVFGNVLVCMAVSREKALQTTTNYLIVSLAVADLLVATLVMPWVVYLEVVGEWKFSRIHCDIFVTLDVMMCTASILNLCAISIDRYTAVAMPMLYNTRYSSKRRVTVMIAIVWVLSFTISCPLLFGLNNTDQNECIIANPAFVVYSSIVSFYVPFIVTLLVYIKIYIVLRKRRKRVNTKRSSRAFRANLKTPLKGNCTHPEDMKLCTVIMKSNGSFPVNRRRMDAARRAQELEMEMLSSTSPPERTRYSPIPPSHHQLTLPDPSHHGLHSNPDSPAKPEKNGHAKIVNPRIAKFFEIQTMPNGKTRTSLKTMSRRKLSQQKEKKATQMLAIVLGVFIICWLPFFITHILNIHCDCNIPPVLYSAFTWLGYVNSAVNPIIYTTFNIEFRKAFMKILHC

D(2) dopamine receptor [2] = target: T1, D(2) dopamine receptor (Rattus norvegicus, UniProt P61169); experiment: Formation of cAMP on Dopamine receptor D2 in vitro in rat intermediate lobe; format: functional
T1 sequence (P61169 whole entry): as above

D(2) dopamine receptor [3] = target: T1, D(2) dopamine receptor; experiment: Binding affinity was determined by measuring the ability to displace [125I]N-(p-aminophenethyl)-spiroperidol from Dopamine receptor D2 in rat caudate (in vitro)
Summary of the method: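 Homogenized rat caudate was the tissue, and [¹²⁵I]-N-(p-aminophenethyl)spiroperidol was the radioligand displaced. Values are means with the SEM range.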

D(1A) dopamine receptor = D(1A) dopamine receptor (Rattus norvegicus, UniProt P18901); experiment: Binding affinity was determined by measuring the ability to displace [125I]SCH-23982 from Dopamine receptor D1 in rat caudate (in vitro)
Sequence of D(1A) dopamine receptor (P18901 whole entry): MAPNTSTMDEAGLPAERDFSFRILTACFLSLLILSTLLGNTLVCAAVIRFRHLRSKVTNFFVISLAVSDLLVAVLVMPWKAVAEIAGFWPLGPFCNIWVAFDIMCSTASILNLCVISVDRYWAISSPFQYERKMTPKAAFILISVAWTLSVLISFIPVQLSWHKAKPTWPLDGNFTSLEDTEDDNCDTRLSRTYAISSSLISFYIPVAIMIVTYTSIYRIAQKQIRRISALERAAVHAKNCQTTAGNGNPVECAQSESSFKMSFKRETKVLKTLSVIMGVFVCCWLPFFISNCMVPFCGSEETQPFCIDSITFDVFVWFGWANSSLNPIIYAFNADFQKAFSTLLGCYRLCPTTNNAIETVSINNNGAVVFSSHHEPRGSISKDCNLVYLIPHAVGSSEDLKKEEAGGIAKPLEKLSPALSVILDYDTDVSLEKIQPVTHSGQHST
Summary of the method: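 Homogenized rat caudate was used as the tissue source. [¹²⁵I]SCH23982 was the displaced radioligand, and affinity was expressed as Ki. Values are means with the SEM range.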

| Compound | IA [1] | EC50 (D(2) dopamine receptor [2]) | Ki (D(2) dopamine receptor [3]) | Ki (D(1A) dopamine receptor) [nM] |
| --- | --- | --- | --- | --- |
| NC[C@@H]1O[C@H](c2ccccc2)Cc2c1ccc(O)c2O (stereo in doubt; form 1) [listing 1 of 2 here] |  | 3910 nM and 10200 nM | 776 nM and 807 nM |  |
| NCC1OCCc2c1ccc(O)c2O (stereo not given) [listing 1 of 3 here] |  | 2850 nM | 4610 nM | 1030 |
| NCC1OCCc2c1ccc(O)c2O (stereo not given) [listing 3 of 3 here] |  | 2850 nM | 4610 nM | 1030 |

The next lines start with the values.

| IA [1] | EC50 (D(2) dopamine receptor [2]) | Ki (D(2) dopamine receptor [3]) | Ki (D(1A) dopamine receptor) [nM] | Compound |
| --- | --- | --- | --- | --- |
| 98% and 101% |  |  |  | NC[C@@H]1O[C@H](c2ccccc2)Cc2c1ccc(O)c2O (stereo in doubt; form 2) [listing 1 of 2 here] |
| 101% and 98% |  |  |  | NC[C@@H]1O[C@H](c2ccccc2)Cc2c1ccc(O)c2O (stereo in doubt; form 1) [listing 2 of 2 here] |
|  | 10200 nM and 3910 nM | 807 nM and 776 nM |  | NC[C@@H]1O[C@H](c2ccccc2)Cc2c1ccc(O)c2O (stereo in doubt; form 2) [listing 2 of 2 here] |
| 96% |  |  |  | NCC1OCCc2c1ccc(O)c2O (stereo not given) [listing 2 of 3 here] |
|  | > 10000 nM | > 10000 nM |  | NC[C@H]1O[C@@H](c2ccccc2)Cc2c1ccc(O)c2O |
